One test relates to M5076. Description: Antitumor efficacy against M5076 tumor cell line, activity is expressed as […] survival time (MST) at the dose of 4.8 mg/kg. Format: functional, organism-based. Set-up: dose 4.8 mg/kg. The settings on record: Mus musculus. Put shortly: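 M5076 tumor-bearing mice were dosed on days 1 and 4. Median survival time in days was recorded and T/C calculated against control MST.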

Test [1] deals with L1210. Description: Antitumor efficacy against L1210 tumor cell line, activity is expressed as […] survival time (MST) at the dose of 10 mg/kg. Format: functional, organism-based. Particulars: Mus musculus. Details: dose 10 mg/kg. Put shortly:
(§1)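 Murine L-1210 leukemia, ascitic form, with compound given on day 1 (a single ip dose on day 1 in mg/kg in one table). Activity was scored as median survival time in days, with T/C relative to untreated controls. A cisplatin positive control was run in each test.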

A further test concerns M5076 (mouse). Description: Antitumor efficacy against M5076 tumor cell line, activity is expressed as […] survival time (MST) at the dose of 4.8 mg/kg.
Test [2] deals with L1210. Description: Antitumor efficacy against L1210 tumor cell line, activity is expressed as […] survival time (MST) at the dose of 8 mg/kg. It counts as functional, organism-based. Details: dose 8 mg/kg. Particulars: Mus musculus. The method in brief:
as §1

A further test relates to B16. Description: Antitumor efficacy against B-16 tumor cell line, activity is expressed as […] survival time (MST) at the dose of 1.6 mg/kg. Particulars: Mus musculus. It counts as functional, organism-based. Set-up: dose 1.6 mg/kg. The method in brief: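 Mice bearing B-16 tumor were dosed once daily on days 1–9. Read-out was median survival time in days, with T/C relative to control MST.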

Test [3] deals with L1210. Description: Antitumor efficacy against L1210 tumor cell line, activity is expressed as […] survival time (MST) at the dose of 6 mg/kg. Format: functional, organism-based. Details: dose 6 mg/kg. The settings on record: Mus musculus. Put shortly:
as §1

For one sequence, MST and Survival time as % of untreated control (T/C) results are on record in ChEMBL document CHEMBL1124874, “Antitumor and DNA-binding properties of a group of oligomeric complexes of Pt(II) and Pt(IV)” (J Med Chem, 1990).

“And” between values parts separate entries of the source, which are not always exact repeats. Equal values may be shown once.

As to CISPLATIN, the MST in the test on M5076 was 166; with M5076 (mouse), 200; in the test on L1210 [2], 186 and 167 and 164; with B16, 213; with L1210 [3] it was 150. For the same sequence, the Survival time as % of untreated control (T/C) with L1210 [1] is 193 (2×) and 200 (2×) and 186.
